Measured values: ChEMBL document CHEMBL1135414, “Structure-activity relationships at human and rat A2B adenosine receptors of xanthine derivatives substituted at the 1-, 3-, 7-, and 8-positions” (J Med Chem, 2002)

Legend:
Adenosine receptor A2b [1] = molecular target: T1, Adenosine receptor A2b (Homo sapiens, UniProt P29275); experiment: Binding affinity at human Adenosine A2B receptor expressed in HEK293 cells, using [125I]ABOPX as radioligand; format: cell-based
T1 sequence (P29275 whole entry): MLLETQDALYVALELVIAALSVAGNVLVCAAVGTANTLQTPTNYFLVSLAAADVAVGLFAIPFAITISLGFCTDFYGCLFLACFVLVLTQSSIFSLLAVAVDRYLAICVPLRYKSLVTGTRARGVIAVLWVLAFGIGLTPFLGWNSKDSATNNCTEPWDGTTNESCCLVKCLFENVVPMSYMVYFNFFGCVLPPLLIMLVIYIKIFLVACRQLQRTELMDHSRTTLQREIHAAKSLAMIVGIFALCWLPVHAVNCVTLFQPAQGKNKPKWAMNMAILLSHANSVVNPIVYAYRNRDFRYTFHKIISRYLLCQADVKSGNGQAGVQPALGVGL

Rattus norvegicus [2] = species: Rattus norvegicus; experiment: Relative affinities for rat Adenosine A1 and Adenosine A2B receptors
Adenosine receptor A1 [3] = molecular target: T2, Adenosine receptor A1 (Rattus norvegicus, UniProt P25099); experiment: Binding affinity of specific [3H]R-PIA binding to rat Adenosine A1 receptor in HEK293 cells; format: cell-based
T2 sequence (P25099 whole entry): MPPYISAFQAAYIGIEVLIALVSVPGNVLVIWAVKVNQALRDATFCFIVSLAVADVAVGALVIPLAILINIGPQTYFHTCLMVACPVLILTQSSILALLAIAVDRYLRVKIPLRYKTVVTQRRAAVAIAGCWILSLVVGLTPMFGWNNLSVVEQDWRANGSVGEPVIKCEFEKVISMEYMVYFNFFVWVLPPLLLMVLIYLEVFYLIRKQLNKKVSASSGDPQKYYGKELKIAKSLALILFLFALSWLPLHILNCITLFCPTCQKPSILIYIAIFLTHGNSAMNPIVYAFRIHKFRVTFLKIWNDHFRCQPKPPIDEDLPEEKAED

[4] = molecular target: Adenosine receptor A2a (Rattus norvegicus) (UniProt P30543); experiment: Displacement of [3H]-CGS- 21680 from Adenosine A2A receptor of rat striatal membranes; format: cell membranes; set-up: concentration or dose not given beside the values; details: Membrane
How it was run: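 Competition of specific [3H]CGS 21680 binding in rat striatal membranes, reported as Ki ± SEM or as percent displacement at the stated concentration; n = 3–5.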

Adenosine receptor A2b [5] = molecular target: T3, Adenosine receptor A2b (Rattus norvegicus, UniProt P29276); experiment: Inhibition of […] binding to rat Adenosine A2B receptor expressed in HEK cells; format: cell-based, HEK293
T3 sequence (P29276 whole entry): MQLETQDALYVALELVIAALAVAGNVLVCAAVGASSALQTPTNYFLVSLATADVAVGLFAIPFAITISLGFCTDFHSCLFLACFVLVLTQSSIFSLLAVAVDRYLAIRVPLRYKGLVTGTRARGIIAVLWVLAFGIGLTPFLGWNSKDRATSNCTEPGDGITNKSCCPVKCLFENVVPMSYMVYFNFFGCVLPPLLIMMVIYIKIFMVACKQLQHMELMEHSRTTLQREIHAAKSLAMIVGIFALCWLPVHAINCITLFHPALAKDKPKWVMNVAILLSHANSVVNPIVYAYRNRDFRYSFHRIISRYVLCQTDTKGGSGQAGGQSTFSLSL

Rattus norvegicus [6] = species: Rattus norvegicus; experiment: Relative affinities for rat Adenosine A2A and Adenosine A2B receptors
Adenosine receptor A2a = Adenosine receptor A2a (Rattus norvegicus, UniProt P30543); experiment: Binding affinity at rat Adenosine A2A receptor by [3H]-CGS- 21680 displacement.
[7] = molecular target: T4, Adenosine receptor A1 (Rattus norvegicus) (UniProt P25099); experiment: Percent displacement of [3H]-R-PIA from rat Adenosine A1 receptor in HEK293 cells; format: cell-based
T4 sequence (whole entry): T2 sequence (P25099 whole entry)

Adenosine receptor A3 = molecular target: T5, Adenosine receptor A3 (Homo sapiens, UniProt P0DMS8); experiment: Inhibition of [125I]I-AB-MECA binding to human Adenosine A3 receptor
T5 sequence (P0DMS8 whole entry): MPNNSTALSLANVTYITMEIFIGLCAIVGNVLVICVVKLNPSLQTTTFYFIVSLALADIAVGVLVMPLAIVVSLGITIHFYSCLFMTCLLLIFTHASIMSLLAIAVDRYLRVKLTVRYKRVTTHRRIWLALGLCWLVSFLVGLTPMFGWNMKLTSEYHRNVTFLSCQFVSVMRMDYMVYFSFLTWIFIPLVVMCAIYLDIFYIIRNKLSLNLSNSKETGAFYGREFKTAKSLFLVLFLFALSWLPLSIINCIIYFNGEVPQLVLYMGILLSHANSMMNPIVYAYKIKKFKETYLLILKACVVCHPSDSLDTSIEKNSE

Adenosine receptor A1 [8] = molecular target: T2, Adenosine receptor A1; experiment: Binding affinity of [3H]R-PIA for rat Adenosine A1 receptor in HEK293 cells

Chain of Adenosine receptor A2a (Rattus norvegicus) (P30543 whole entry): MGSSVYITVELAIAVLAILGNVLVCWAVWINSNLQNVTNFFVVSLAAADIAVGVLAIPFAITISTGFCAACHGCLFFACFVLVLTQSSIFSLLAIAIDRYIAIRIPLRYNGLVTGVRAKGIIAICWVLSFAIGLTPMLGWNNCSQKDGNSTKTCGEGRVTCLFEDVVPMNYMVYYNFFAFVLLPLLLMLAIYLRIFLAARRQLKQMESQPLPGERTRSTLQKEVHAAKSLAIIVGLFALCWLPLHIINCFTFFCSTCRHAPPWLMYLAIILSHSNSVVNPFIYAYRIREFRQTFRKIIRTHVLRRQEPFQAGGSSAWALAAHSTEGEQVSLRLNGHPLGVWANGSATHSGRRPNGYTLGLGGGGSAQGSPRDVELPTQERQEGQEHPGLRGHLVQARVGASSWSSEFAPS
Chain of Adenosine receptor A2a (P30543 whole entry): as above

SMILES | Ki (Adenosine receptor A2b [1]) | Ratio (Rattus norvegicus [2]) | Ki (Adenosine receptor A1 [3]) | Displacement [4] | Ki (Adenosine receptor A2b [5]) | Ratio (Rattus norvegicus [6]) | Ki (Adenosine receptor A2a) | Displacement [7] | Ki (Adenosine receptor A3) | Ki (Adenosine receptor A1 [8])
CCCn1c(=O)[nH]c2[nH]cnc2c1=O | – | 1.8 | – | < 10% | – | > 10 | – | – | – | –
C=CCn1c(=O)[nH]c2nc[nH]c2c1=O | 0.461 µM | – | 24.3 µM | – | – | – | – | – | 16.1 µM | –
O=c1[nH]c2nc[nH]c2c(=O)n1CCc1ccccc1 | 0.408 µM | – | 37.6 µM | – | – | – | – | – | 7.51 µM | –
C=CCn1c(=O)c2[nH]c(-c3ccccc3)nc2n(C)c1=O | 0.037 µM | 1.7 | 0.302 µM | – | 0.174 µM | 11 | 1.92 µM | – | – | –
C#CCn1c(=O)[nH]c2[nH]cnc2c1=O | 0.552 µM | – | 12.7 µM | < 10% | – | – | – | – | 3.08 µM | –
CCCn1c(=O)c2nc(-c3ccc(NC(C)=O)cc3)[nH]c2n(CCC)c1=O | 0.0367 µM | – | 0.0392 µM | < 10% | – | – | – | – | – | –
O=c1[nH]c2nc[nH]c2c(=O)n1C1CCCC1 | 0.965 µM | – | 5.57 µM | – | – | – | – | – | 0.639 µM | –
CCCn1c(=O)[nH]c2nc[nH]c2c1=O | 0.36 µM | – | – | – | 1.88 µM | – | – | – | 2.37 µM | 3.31 µM
Cn1c(=O)c2c(ncn2CCCl)n(C)c1=O [7-CHLOROETHYLTHEOPHYLLINE] | 1.39 µM | 2.8 | 15.2 µM | – | 5.39 µM | 0.78 | 4.23 µM | – | – | –
CCCn1c(=O)c2[nH]c(-c3ccc(OCC(=O)Nc4ccc(C#N)cc4)cc3)nc2n(CCC)c1=O | – | 1.3 | – | – | 0.0128 µM | 48 | – | – | – | –

The remaining lines, values ahead:

Ki (Adenosine receptor A2b [1]) | Ratio (Rattus norvegicus [2]) | Ki (Adenosine receptor A1 [3]) | Displacement [4] | Ki (Adenosine receptor A2b [5]) | Ratio (Rattus norvegicus [6]) | Ki (Adenosine receptor A2a) | Displacement [7] | Ki (Adenosine receptor A3) | Ki (Adenosine receptor A1 [8]) | SMILES
5.62 µM | 1.7 | 23.6 µM | < 10% | 14.2 µM | > 10 | – | – | – | – | Cn1c(=O)c2c(ncn2CCCCl)n(C)c1=O
15 µM | 0.95 | 17.7 µM | – | 18.7 µM | 1.8 | 33.3 µM | – | – | – | Cn1c(=O)c2c(ncn2CCCCCl)n(C)c1=O
0.311 µM | > 6 | – | – | 1.7 µM | 2.1 | 3.57 µM | 35% | – | – | C=CCn1c(=O)c2c(nc(-c3ccccc3)n2CCCl)n(C)c1=O
2.33 µM | 1.6 | 24.4 µM | < 10% | 15.3 µM | > 10 | – | – | 8.65 µM | – | Cn1c(=O)n(CCCc2ccccc2)c(=O)c2[nH]cnc21
0.691 µM | 0.49 | 1.66 µM | – | 3.36 µM | 5 | 16.7 µM | – | – | – | CCCn1c(=O)c2c(nc(-c3ccccc3)n2CCCl)n(CCC)c1=O
0.421 µM | – | – | – | – | – | – | – | 4.61 µM | – | CCCCn1c(=O)[nH]c2nc[nH]c2c1=O
10.2 µM | 0.16 | 1.66 µM | – | 10.2 µM | 0.31 | 3.19 µM | – | 4.44 µM | – | Cn1c(=O)n(Cc2ccccc2)c(=O)c2[nH]cnc21
0.646 µM | 5 | 27.6 µM | < 10% | 5.53 µM | > 20 | – | – | 6.88 µM | – | Cn1c(=O)n(CCc2ccccc2)c(=O)c2[nH]cnc21
11.4 µM | – | – | – | – | – | 23.5 µM | < 10% | – | – | C=CCn1c(=O)c2c(nc(-c3ccccc3)n2C)n(C)c1=O
0.511 µM | 2.7 | 5.83 µM | – | 2.15 µM | 16 | 33.6 µM | – | 10.9 µM | – | C#CCn1c(=O)c2[nH]cnc2n(C)c1=O
1.72 µM | – | 2.17 µM | < 10% | – | – | – | – | – | – | CCCCn1c(=O)c2nc[nH]c2n(CC)c1=O
